Paper PMC5499931 (OncoTargets and therapy, 2017)
“Also recorded” adds a separate entry of the source. *1 amine or outer side, *2 acyl side, *3 side chain or, on linkers, in order; H or OH if unused. Where a SMILES comes first, the peptide text is derived from it. Side-chain parts run from the residue outwards. [ ]: non-standard residue; d: D form. The star is where a group is joined. Ethylenediamine = C(CN[*:2])N[*:1]; Hyp = O=C(O)[C@@H]1C[C@@H](O)CN1; Phg = N[C@H](C(=O)O)c1ccccc1; CO = O=C([*:1])[*:2]; Bn = c1ccc(C*)cc1

Tests used:
[1] = tested on: patients with advanced carcinoid syndrome refractory to octreotide LAR; conditions: pasireotide LAR 60 mg vs octreotide LAR 30 mg; cited from earlier work
[2] = tested on: patients with advanced NETs; assay: AEs regardless of study drug relationship; format: in vivo, human
Method in brief: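 Open-label, multicentre phase I in adults with advanced, well- or moderately differentiated NETs progressing within the prior 12 months; HbA1c >7.0% excluded. Test compound given as long-acting IM injection every 28 days. Safety set was everyone receiving at least one dose, grouped by first dose received. AEs coded by MedDRA 18.0; laboratory abnormalities graded by CTCAE 3.0.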

[3] = Pasireotide plasma concentrations; format: in vivo; conditions: human, im
[4] = tested on: patients with advanced NETs; assay: Bradycardia; format: in vivo, human; conditions: for Odds ratio [95% CI] of bradycardia (HR <40 bpm) for a 1.5-fold increase in pasireotide concentration: logistic regression, not statistically significant
Method in brief: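 HR recorded by 24-hour Holter on Cycle 1 Day 1 and Cycle 2 Day 1 in all patients. Bradycardia, defined as minimum HR <40 bpm, was analysed by pooling vital signs, 12-lead ECG and Holter data. Post hoc review covered dose-escalation cohorts plus the 120 mg expansion cohort. Dosing was IM every 28 days.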

[5] = tested on: patients with advanced NETs; assay: MTD/dose-limiting toxicity; format: in vivo, human; conditions: 80 and 120 mg; first two treatment cycles
Method in brief: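 Dose escalation in cohorts of 3–6 patients, starting at 80 mg IM every 28 days. Later doses were chosen in 20 mg multiples by a two-parameter Bayesian logistic regression model with overdose control. Intra-patient escalation was not allowed; de-escalation was permitted. DLT window was the first two 28-day cycles. Evaluable patients had two injections with sufficient safety evaluation, or a DLT. MTD was defined as the highest dose with expected DLT in ≤33%.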

Row | Molecule | Tumor control rate at month 6 [1] [%] | AEs of any grade, patients ([2]; 80 mg) [%] | AEs, Total ([2]; 80 mg i.m./28 days (n=13), Grade 3/4) | AEs, Total ([2]; 80 mg i.m./28 days (n=13), all grade) | AEs of any grade, patients ([2]; 120 mg) [%] | AEs, Total ([2]; 120 mg i.m./28 days (n=16), Grade 3/4) | AEs, Total ([2]; 120 mg i.m./28 days (n=16), all grade) | AEs, Total ([2]; all patients, 80 or 120 mg (N=29), Grade 3/4) | AEs, Total ([2]; all patients, 80 or 120 mg (N=29), all grade) | Cmax ([3]; 80 mg) [ng/mL] | Cmax ([3]; 120 mg) [ng/mL] | Incidence of bradycardia (HR <40 bpm) ([4]; 120 mg (5/16), Holter assessment, post hoc) [%] | Odds ratio [95% CI] of bradycardia (HR <40 bpm) for a 1.5-fold increase in pasireotide concentration ([4]; day time (6 am through 10 pm)) | Odds ratio [95% CI] of bradycardia (HR <40 bpm) for a 1.5-fold increase in pasireotide concentration ([4]; night time (10 pm through 6 am)) | Protocol-defined dose-limiting toxicities (DLTs) [5]
1 | octreotide [octreotide LAR] | 46.2 |  |  |  |  |  |  |  |  |  |  |  |  |  | 
2 | NCCCC[C@@H]1NC(=O)[C@@H](Cc2c[nH]c3ccccc23)NC(=O)[C@H](c2ccccc2)NC(=O)[C@@H]2C[C@@H](OC(=O)NCCN)CN2C(=O)[C@H](Cc2ccccc2)NC(=O)[C@H](Cc2ccc(OCc3ccccc3)cc2)NC1=O [Pasireotide LAR, pasireotide] (cyclo([Hyp]([CO-Ethylenediamine])[Phg][dW]KY(Bn)F)) |  | 92 | 9 (69.2) n (%) | 12 (92.3) n (%) | 100 | 11 (68.8) n (%) | 16 (100) n (%) | 20 (69.0) n (%) | 28 (96.6) n (%) | 13.7 ± 11.5 | 23.2 ± 31.4 | 31 | 1.67 [0.38–7.34] | 2.02 [0.49–8.29] | No protocol-defined dose-limiting toxicities; also recorded: no protocol-defined DLTs
